Measurements reported in ChEMBL document CHEMBL3525900, “Pharmacokinetics, distribution, and metabolism of [14C]sunitinib in rats, monkeys, and humans” (Drug Metab Dispos, 2012).

How the values were obtained:
[1] = test system: Rattus norvegicus; assay: AUC (0 to infinity) as total radioactivity in female Sprague-Dawley rat plasma at 15 mg/kg, po administered as single dose by LC/MS/MS analysis; type: ADME, organism-based; set-up: time infinity, dose 15 mg/kg, dosed compound name [14C]Sunitinib, route oral; conditions: in vivo
Summary of the method: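 Single dose of [14C]sunitinib L-malate as free base, 50 µCi/kg. IV dose was 5 mg/kg by tail vein in 5 females. Oral dose was 15 mg/kg by gavage in 3 females and 3 males. Total radioactivity was by scintillation counting. […] Cmax was read from raw data, t½ by log-linear regression, AUC by linear trapezoidal rule.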

[2] = test system: Adrenal; assay: Drug concentration in male albino rat adrenal assessed as radioactivity per gram of tissue at 20 mg/kg administered as single dose via gastric gavage measured after 168 hrs by autoradiographic analysis; type: ADME, organism-based; set-up: dose 20 mg/kg, dosed compound name [14C]Sunitinib; conditions: in vivo, po
[3] = test system: Rattus norvegicus; assay: Total drug recovery in female Sprague-Dawley rat at 5 mg/kg, iv administered as single dose during 0 to 72 hrs by liquid scintillation counting; type: ADME, organism-based; set-up: dose 5 mg/kg, dosed compound name [14C]Sunitinib, route intravenous; conditions: in vivo
[4] = test system: Adrenal; assay: Drug concentration in male Lister Hooded pigmented rat adrenal assessed as radioactivity per gram of tissue at 20 mg/kg administered as single dose via gastric gavage measured after 24 hrs by autoradiographic analysis; type: ADME, organism-based; set-up: dose 20 mg/kg, dosed compound name [14C]Sunitinib; conditions: in vivo, po
[5] = Drug concentration in female albino rat salivary gland assessed as radioactivity per gram of tissue at 20 mg/kg administered as single dose via gastric gavage measured after 3 hrs by autoradiographic analysis; type: ADME, organism-based; set-up: dose 20 mg/kg, dosed compound name [14C]Sunitinib; conditions: in vivo, po
Summary of the method: (§1)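 Sprague Dawley albino rats, ca 7-8 weeks old, dosed once by gastric gavage with [14C]sunitinib L-malate (15 mg freebase/kg, 100 µCi/kg). One male and one female killed by CO2 at 3, 6, 24, 72 and 168 h. Carcasses frozen in solid CO2/hexane, embedded and cut into 30 µm sagittal sections, then freeze-dried. Radioactivity quantified by whole-body autoradiography against standards by regression, background subtracted.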

[6] = test system: Kidney; assay: Drug concentration in female albino rat kidney assessed as radioactivity per gram of tissue at 20 mg/kg administered as single dose via gastric gavage measured after 3 hrs by autoradiographic analysis; type: ADME, organism-based; set-up: dose 20 mg/kg, dosed compound name [14C]Sunitinib; conditions: in vivo, po; summary of the method: as §1
[7] = test system: Large intestine; assay: Drug concentration in female albino rat large intestine assessed as radioactivity per gram of tissue at 20 mg/kg administered as single dose via gastric gavage measured after 3 hrs by autoradiographic analysis; type: ADME, organism-based; set-up: dose 20 mg/kg, dosed compound name [14C]Sunitinib; conditions: in vivo, po; summary of the method: as §1
[8] = test system: Spleen; assay: Drug concentration in male Lister Hooded pigmented rat spleen assessed as radioactivity per gram of tissue at 20 mg/kg administered as single dose via gastric gavage measured after 24 hrs by autoradiographic analysis; type: ADME, organism-based; set-up: dose 20 mg/kg, dosed compound name [14C]Sunitinib; conditions: in vivo, po
[9] = test system: Ovary; assay: Drug concentration in female albino rat ovary assessed as radioactivity per gram of tissue at 20 mg/kg administered as single dose via gastric gavage measured after 6 hrs by autoradiographic analysis; type: ADME, organism-based, Female gonad; set-up: dose 20 mg/kg, dosed compound name [14C]Sunitinib; conditions: in vivo, po; summary of the method: as §1
[10] = test system: Pancreas; assay: Drug concentration in female albino rat pancreas assessed as radioactivity per gram of tissue at 20 mg/kg administered as single dose via gastric gavage measured after 6 hrs by autoradiographic analysis; type: ADME, organism-based; set-up: dose 20 mg/kg, dosed compound name [14C]Sunitinib; conditions: in vivo, po
Summary of the method: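 Sprague Dawley (albino) and Lister Hooded (pigmented) rats, ca 7-8 weeks old, 179-310 g, acclimated 7 days. Single gavage dose of [14C]sunitinib L-malate (15 mg freebase/kg, 100 µCi/kg). One male and one female killed by CO2 per time point: albino at 3, 6, 24, 72, 168 h; pigmented at 24, 72, 168, 336 h. Carcasses frozen in solid CO2/hexane, 30 µm sagittal sections freeze-dried. Tissue radioactivity read by quantitative whole-body autoradiography against regression of standards, mean background subtracted.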

[11] = test system: Kidney; assay: Drug concentration in male albino rat kidney assessed as radioactivity per gram of tissue at 20 mg/kg administered as single dose via gastric gavage measured after 3 hrs by autoradiographic analysis; type: ADME, organism-based; set-up: dose 20 mg/kg, dosed compound name [14C]Sunitinib; conditions: in vivo, po
[12] = Drug concentration in female albino rat skeletal muscle assessed as radioactivity per gram of tissue at 20 mg/kg administered as single dose via gastric gavage measured after 6 hrs by autoradiographic analysis; type: ADME, organism-based; set-up: dose 20 mg/kg, dosed compound name [14C]Sunitinib; conditions: in vivo, po
[13] = test system: Stomach; assay: Drug concentration in female albino rat stomach assessed as radioactivity per gram of tissue at 20 mg/kg administered as single dose via gastric gavage measured after 3 hrs by autoradiographic analysis; type: ADME, organism-based; set-up: dose 20 mg/kg, dosed compound name [14C]Sunitinib; conditions: in vivo, po
[14] = test system: Large intestine; assay: Drug concentration in female albino rat large intestine assessed as radioactivity per gram of tissue at 20 mg/kg administered as single dose via gastric gavage measured after 6 hrs by autoradiographic analysis; type: ADME, organism-based; set-up: dose 20 mg/kg, dosed compound name [14C]Sunitinib; conditions: in vivo, po; summary of the method: as §1
[15] = test system: Liver; assay: Drug concentration in female albino rat liver assessed as radioactivity per gram of tissue at 20 mg/kg administered as single dose via gastric gavage measured after 6 hrs by autoradiographic analysis; type: ADME, organism-based; set-up: dose 20 mg/kg, dosed compound name [14C]Sunitinib; conditions: in vivo, po; summary of the method: as §1
[16] = Drug concentration in male Lister Hooded pigmented rat testis assessed as radioactivity per gram of tissue at 20 mg/kg administered as single dose via gastric gavage measured after 72 hrs by autoradiographic analysis; type: ADME, organism-based; set-up: dose 20 mg/kg, dosed compound name [14C]Sunitinib; conditions: in vivo, po
[17] = test system: Blood; assay: Drug concentration in female Lister Hooded pigmented rat blood assessed as radioactivity per gram of tissue at 20 mg/kg administered as single dose via gastric gavage measured after 24 hrs by autoradiographic analysis; type: ADME, organism-based; set-up: dose 20 mg/kg, dosed compound name [14C]Sunitinib; conditions: in vivo, po
Summary of the method: (§2)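 Lister Hooded (pigmented) rats, ca 7-8 weeks old, acclimated 7 days, given [14C]sunitinib L-malate by gastric gavage at 20 mg/kg (15 mg freebase/kg, 100 µCi/kg). One male and one female killed by CO2 at 24, 72, 168 and 336 h. Carcasses frozen in solid CO2/hexane and embedded in frozen cellulose. 30 µm sagittal cryosections were freeze-dried. Tissue radioactivity measured by quantitative whole-body autoradiography against calibration standards, with background subtracted.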

[18] = test system: Brain; assay: Drug concentration in male albino rat brain assessed as radioactivity per gram of tissue at 20 mg/kg administered as single dose via gastric gavage measured after 72 hrs by autoradiographic analysis; type: ADME, organism-based; set-up: dose 20 mg/kg, dosed compound name [14C]Sunitinib; conditions: in vivo, po
[19] = test system: Adrenal; assay: Drug concentration in female albino rat adrenal assessed as radioactivity per gram of tissue at 20 mg/kg administered as single dose via gastric gavage measured after 72 hrs by autoradiographic analysis; type: ADME, organism-based; set-up: dose 20 mg/kg, dosed compound name [14C]Sunitinib; conditions: in vivo, po
Summary of the method: (§3)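 Sprague Dawley (albino) rats, ca 7-8 weeks old, received a single gastric-gavage dose of [14C]sunitinib L-malate at 20 mg/kg (15 mg freebase/kg, 100 µCi/kg). One animal per sex killed by CO2 at 3, 6, 24, 72 and 168 h, then frozen in CO2/hexane. 30 µm sagittal sections were cut and freeze-dried. Radioactivity per gram quantified by whole-body autoradiography using regression against standards. LOQ 0.04–0.06 µg freebase equiv/g.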

[20] = Drug concentration in male albino rat testis assessed as radioactivity per gram of tissue at 20 mg/kg administered as single dose via gastric gavage measured after 6 hrs by autoradiographic analysis; type: ADME, organism-based; set-up: dose 20 mg/kg, dosed compound name [14C]Sunitinib; conditions: in vivo, po
[21] = Drug concentration in female albino rat bone marrow assessed as radioactivity per gram of tissue at 20 mg/kg administered as single dose via gastric gavage measured after 24 hrs by autoradiographic analysis; type: ADME, organism-based; set-up: dose 20 mg/kg, dosed compound name [14C]Sunitinib; conditions: in vivo, po; summary of the method: as §3
[22] = test system: Zone of skin; assay: Drug concentration in female Lister Hooded pigmented rat abdomen skin assessed as radioactivity per gram of tissue at 20 mg/kg administered as single dose via gastric gavage measured after 24 hrs by autoradiographic analysis; type: ADME, organism-based; set-up: dose 20 mg/kg, dosed compound name [14C]Sunitinib; conditions: in vivo, po
Summary of the method: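 Pigmented Lister Hooded rats, 7-8 weeks old, received [14C]sunitinib L-malate by gavage at 20 mg/kg (15 mg freebase/kg, 100 µCi/kg). One rat per sex was killed by CO2 at each of 24, 72, 168 and 336 h. Carcasses were frozen in solid CO2/hexane and cut into 30 µm sagittal sections, then freeze-dried. Tissue radioactivity was quantified by whole-body autoradiography calibrated against standards by regression (LOQ 0.04–0.06 µg eq/g).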

[23] = Drug concentration in female Lister Hooded pigmented rat uveal tract assessed as radioactivity per gram of tissue at 20 mg/kg administered as single dose via gastric gavage measured after 336 hrs by autoradiographic analysis; type: ADME, organism-based; set-up: dose 20 mg/kg, dosed compound name [14C]Sunitinib; conditions: in vivo, po; summary of the method: as §2

- AUC [1]: 69949 ng.Eq.hr/ml
- Radiolabel recovery [2]: 0.31 ugequiv
- Radiolabel recovery [3]: 87.4%
- Radiolabel recovery [4]: 4.3 ugequiv
- Radiolabel recovery [5]: 27.64 ugequiv
- Radiolabel recovery [6]: 16.11 ugequiv
- Radiolabel recovery [7]: 7 ugequiv
- Radiolabel recovery [8]: 1.63 ugequiv
- Radiolabel recovery [9]: 11.63 ugequiv
- Radiolabel recovery [10]: 11.3 ugequiv
- Radiolabel recovery [11]: 13.24 ugequiv
- Radiolabel recovery [12]: 3.33 ugequiv
- Radiolabel recovery [13]: 15.45 ugequiv
- Radiolabel recovery [14]: 7.43 ugequiv
- Radiolabel recovery [15]: 15.16 ugequiv
- Radiolabel recovery [16]: 0.87 ugequiv
- Radiolabel recovery [17]: 0.14 ugequiv
- Radiolabel recovery [18]: 0.07 ugequiv
- Radiolabel recovery [19]: 1.52 ugequiv
- Radiolabel recovery [20]: 0.9 ugequiv
- Radiolabel recovery [21]: 1.21 ugequiv
- Radiolabel recovery [22]: 3.23 ugequiv
- Radiolabel recovery [23]: 323.3 ugequiv
SMILES: CCN(CC)CCNC(=O)c1c(C)[nH]c(/[14CH]=C2\C(=O)Nc3ccc(F)cc32)c1C.O=C(O)C[C@H](O)C(=O)O
